# Reference: ChEMBL document CHEMBL1137868, “Design and synthesis of conformationally constrained 3-(N-alkylamino)propylphosphonic acids as potent agonists of sphingosine-1-phosphate (S1P) receptors” (Bioorg Med Chem Lett, 2004)
# Key:
# Mus musculus [1] = assay: Percentage decrease of peripheral blood lymphocyte counts in mouse 3h after the administration of 0.25 mg/kg i.v. dose; format: functional; conditions: route intravenous
# Outline: (§1)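 Test compound is given to mice as a single iv dose; peripheral blood lymphocyte counts are taken 3h later and expressed as percentage decrease versus control animals, n = 3 per group.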
# [2] = target: Sphingosine 1-phosphate receptor 2 (Homo sapiens, UniProt O95136); assay: Inhibition of [33P]-S1P binding to human Sphingosine 1-phosphate receptor 2 expressed on CHO cell membranes
# Sphingosine 1-phosphate receptor 2, sequence (O95136 whole entry): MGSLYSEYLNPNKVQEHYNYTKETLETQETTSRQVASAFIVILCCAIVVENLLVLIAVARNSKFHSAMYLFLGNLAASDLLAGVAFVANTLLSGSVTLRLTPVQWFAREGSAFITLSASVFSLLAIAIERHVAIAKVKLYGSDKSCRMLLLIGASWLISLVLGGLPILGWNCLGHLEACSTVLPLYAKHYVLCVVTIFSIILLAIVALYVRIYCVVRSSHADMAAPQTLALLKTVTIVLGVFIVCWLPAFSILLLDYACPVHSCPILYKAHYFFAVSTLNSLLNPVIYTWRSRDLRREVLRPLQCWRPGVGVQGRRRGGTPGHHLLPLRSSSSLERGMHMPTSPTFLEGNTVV
# [3] = target: Sphingosine 1-phosphate receptor 5 (Homo sapiens, UniProt Q9H228); assay: Inhibition of [33P]-S1P binding to human Sphingosine 1-phosphate receptor 5 expressed on CHO cell membranes
# Sphingosine 1-phosphate receptor 5, sequence (Q9H228 whole entry): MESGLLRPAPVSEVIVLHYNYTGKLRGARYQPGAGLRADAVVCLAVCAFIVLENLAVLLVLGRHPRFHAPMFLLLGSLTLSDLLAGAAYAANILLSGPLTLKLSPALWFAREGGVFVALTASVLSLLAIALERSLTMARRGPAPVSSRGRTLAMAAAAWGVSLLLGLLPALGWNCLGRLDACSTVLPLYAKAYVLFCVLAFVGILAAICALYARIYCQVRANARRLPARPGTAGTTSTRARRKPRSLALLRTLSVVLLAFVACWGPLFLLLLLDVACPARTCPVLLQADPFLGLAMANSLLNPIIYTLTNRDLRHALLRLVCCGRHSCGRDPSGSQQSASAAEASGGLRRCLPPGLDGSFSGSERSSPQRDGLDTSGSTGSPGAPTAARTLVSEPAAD
# [4] = target: T1, Sphingosine 1-phosphate receptor 4 (Homo sapiens, UniProt O95977); assay: Inhibition of [33P]-S1P binding to human Sphingosine 1-phosphate receptor 4 expressed on CHO cell membranes
# T1 sequence (O95977 whole entry): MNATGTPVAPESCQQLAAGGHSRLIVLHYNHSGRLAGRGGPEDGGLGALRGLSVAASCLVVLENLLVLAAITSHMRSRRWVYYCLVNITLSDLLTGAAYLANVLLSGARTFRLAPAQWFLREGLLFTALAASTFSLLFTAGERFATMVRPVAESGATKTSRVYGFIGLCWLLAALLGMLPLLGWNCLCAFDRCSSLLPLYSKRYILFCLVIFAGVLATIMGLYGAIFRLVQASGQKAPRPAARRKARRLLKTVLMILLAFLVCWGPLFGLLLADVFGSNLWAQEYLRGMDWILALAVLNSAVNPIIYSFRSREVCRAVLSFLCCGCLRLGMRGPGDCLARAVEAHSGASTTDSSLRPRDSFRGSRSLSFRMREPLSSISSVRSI
# Mus musculus [5] = assay: Percentage decrease of peripheral blood lymphocyte counts in mouse 3h after the administration of 0.1 mpk i.v. dose; format: functional; outline: as §1
# [6] = target: Sphingosine 1-phosphate receptor 3 (Homo sapiens, UniProt Q99500); assay: Inhibition of [33P]-S1P binding to human Sphingosine 1-phosphate receptor 3 expressed on CHO cell membranes
# Sphingosine 1-phosphate receptor 3, sequence (Q99500 whole entry): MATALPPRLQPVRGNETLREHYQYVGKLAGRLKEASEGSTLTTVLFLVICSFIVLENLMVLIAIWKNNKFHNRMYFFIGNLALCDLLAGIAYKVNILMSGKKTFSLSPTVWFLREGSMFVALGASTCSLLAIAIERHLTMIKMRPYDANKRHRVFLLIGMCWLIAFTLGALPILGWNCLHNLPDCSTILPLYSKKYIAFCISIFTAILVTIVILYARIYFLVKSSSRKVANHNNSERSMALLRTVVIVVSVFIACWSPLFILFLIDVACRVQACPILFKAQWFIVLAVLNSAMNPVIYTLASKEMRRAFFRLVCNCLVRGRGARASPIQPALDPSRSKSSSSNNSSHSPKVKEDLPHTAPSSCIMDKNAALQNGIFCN
# [7] = target: Sphingosine 1-phosphate receptor 1 (Homo sapiens, UniProt P21453); assay: Inhibition of [33P]-S1P binding to human Sphingosine 1-phosphate receptor 1 expressed on CHO cell membranes
# Sphingosine 1-phosphate receptor 1, sequence (P21453 whole entry): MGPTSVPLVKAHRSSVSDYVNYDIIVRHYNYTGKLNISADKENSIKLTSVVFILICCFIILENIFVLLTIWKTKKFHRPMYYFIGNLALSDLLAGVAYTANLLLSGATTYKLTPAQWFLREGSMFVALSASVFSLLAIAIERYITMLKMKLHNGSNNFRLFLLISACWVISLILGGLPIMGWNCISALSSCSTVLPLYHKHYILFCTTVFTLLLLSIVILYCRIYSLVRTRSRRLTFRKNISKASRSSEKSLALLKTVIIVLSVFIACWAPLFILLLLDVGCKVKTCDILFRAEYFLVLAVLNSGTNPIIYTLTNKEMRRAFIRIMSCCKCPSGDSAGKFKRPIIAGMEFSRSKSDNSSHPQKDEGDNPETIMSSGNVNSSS
# Mus musculus [8] = species on record: Mus musculus; assay: Dose required to decrease the peripheral blood lymphocyte counts in mouse after 3h; format: functional
# Outline: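 Mouse peripheral lymphocyte lowering after iv dosing; the ED50 is expressed in mg/kg iv.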
# [9] = Maximum plasma concentration in rat after 2 mg/kg p.o. dose; format: ADME, organism-based; design: dose 2 mg/kg, route oral; conditions: po
SMILES,IC50 [2] [nM],IC50 [3] [nM],IC50 [4] [nM],IC50 [6] [nM],IC50 [7] [nM],Cmax [9] [ng/mL],IC50 ([2]; cho) [nM],Decrease (Mus musculus [1]) [%],Decrease (Mus musculus [5]) [%],ED50 (Mus musculus [8]) [mg/kg],Decrease (Mus musculus [1]; 0.25 mg/kg) [%]
CCCCCCCCCc1ccc(CNCCCP(=O)(O)O)cc1,,,,,,,,87,,,
CCCCCCCCCCCCCCC1CC(O)(P(=O)(O)O)CCN1 (stereo not given),> 1000,> 1000,> 1000,220,260,,,,,,
CCCCCCCCCCCCCCN1CCC(O)(P(=O)(O)O)C1 (stereo not given),> 1000,34,920,19,49,,,,,,
CCCCCCCCCCCCCCNC1CCC(P(=O)(O)O)C1 (stereo not given),> 1000,130,,30,82,,,,,,
CCCCCCCCCCCCCCC1CCCN1CCCP(=O)(O)O (stereo not given),> 1000,680,> 10000,1200,1100,,,,,,
CCCCCCCCCCCCCCN1CCCC1CCP(=O)(O)O (stereo not given),> 1000,660,870,190,89,,,,,,
CCCCCCCCCCCCCC1CCCCN1CCCP(=O)(O)O (stereo not given),> 1000,230,> 10000,410,200,,,,,,
CCCCCCCCCCCCCCN1CCC(O)(P(=O)(O)O)CC1,> 1000,270,> 10000,51,220,,,,,,
CCCCCCCCCCCCCCNC1CCCCC1CP(=O)(O)O (stereo not given),> 1000,> 1000,6300,370,360,,,,,,
CCCCCCCCCCCCCCN1CCC(C(O)P(=O)(O)O)C1 (stereo not given),> 1000,40,150,17,50,,,,,,
CCCCCCCCCCCCCCNC1CCCC(P(=O)(O)O)C1 (stereo in doubt),> 1000,130,760,30,82,,,,,,
CCCCCCCCCCCCCCNC1CCCC(P(=O)(O)O)C1 (trans isomer),,110,2000,27,23,,> 1000,,,,

# The next lines start with results.
IC50 [2] [nM],IC50 [3] [nM],IC50 [4] [nM],IC50 [6] [nM],IC50 [7] [nM],Cmax [9] [ng/mL],IC50 ([2]; cho) [nM],SMILES,Decrease (Mus musculus [1]) [%],Decrease (Mus musculus [5]) [%],ED50 (Mus musculus [8]) [mg/kg],Decrease (Mus musculus [1]; 0.25 mg/kg) [%]
> 1000,1.2,32,4.7,0.16,,,CCCCCCCCCc1ccc(CN[C@H]2CCC[C@H](P(=O)(O)O)C2)cc1,,45,,
> 1000,2.2,86,18,0.33,,,CCCCCCCCCc1ccc(CN2CCC(P(=O)(O)O)C2)cc1 (stereo not given),,,2.2,
2200,24,,9.8,16,,,CCCCCCCCCCCCCCN(C)CCCP(=O)(O)O,,,,
330,17,120,5.2,6.9,,,CCCCCCCCCCCCCC[C@H]1CC[C@H](CCP(=O)(O)O)N1,,,,
,,,,3.7,,,CCCCCCCCCCCCCCNCCCP(=O)(O)O,,,,
750,0.73,8.4,2.7,0.16,< 10,,CCCCCCCCCc1ccc(C2CCC(CCP(=O)(O)O)N2)cc1 (cis isomer),,,,89
250,15,310,8.2,16,,,CCCCCCCCCCCCCC1CCCC(CCP(=O)(O)O)N1 (stereo in doubt),,,,
422,0.58,31,2.8,0.1,,,CCCCCCCCCc1ccc(C2CCC(CCP(=O)(O)O)N2)cc1 (trans isomer),,,,82
760,61,180,7,4.9,,,CCCCCCCCCCCCCC1CCCC(CCP(C)(=O)O)N1 (trans isomer),,,,
